KCNQ1 block: human KCNQ1 channel inhibition. P51787. CHO-K1 KCNQ1, FluxOR thallium flux fluorescence; active compounds read high. B-score at 10 µM. 310,000 tested, 1.3% active;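 active = compounds whose thallium flux B-score, printed positive for inhibition, exceeds three library SD while starting fluorescence stays within three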;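 note: channel opened by potassium depolarization with thallium stimulus after 20 min compound exposure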
Target sequence (P51787 whole entry, looked up): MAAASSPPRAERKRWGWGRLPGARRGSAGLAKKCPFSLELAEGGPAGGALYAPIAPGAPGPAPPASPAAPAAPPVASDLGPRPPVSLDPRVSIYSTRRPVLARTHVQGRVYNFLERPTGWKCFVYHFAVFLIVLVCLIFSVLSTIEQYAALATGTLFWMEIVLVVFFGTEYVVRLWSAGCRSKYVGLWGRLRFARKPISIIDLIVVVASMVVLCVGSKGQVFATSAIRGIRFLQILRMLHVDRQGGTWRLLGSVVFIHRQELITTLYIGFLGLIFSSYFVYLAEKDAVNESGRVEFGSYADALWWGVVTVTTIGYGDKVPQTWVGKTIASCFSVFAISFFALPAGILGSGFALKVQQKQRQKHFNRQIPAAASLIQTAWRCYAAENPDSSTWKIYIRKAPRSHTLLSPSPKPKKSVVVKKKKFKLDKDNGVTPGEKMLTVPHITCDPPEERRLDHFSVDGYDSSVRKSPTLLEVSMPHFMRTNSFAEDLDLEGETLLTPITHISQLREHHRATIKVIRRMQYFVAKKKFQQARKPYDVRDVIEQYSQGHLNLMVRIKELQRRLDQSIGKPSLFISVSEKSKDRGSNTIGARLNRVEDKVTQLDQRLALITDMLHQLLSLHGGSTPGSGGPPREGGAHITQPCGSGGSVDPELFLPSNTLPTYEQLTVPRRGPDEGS
Kir21 block: blocks the mouse Kir2.1 inward-rectifier potassium channel | B-score at 10 µM | HEK293-Kir2.1, FluxOR thallium flux fluorescence; active compounds read low | 310,000 tested, 0.85% active | AID 1672;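 active = fluorescence ratio B-score at or below minus 3 SD of library scores, with starting-brightness B-score within 2 SD, cut at about -4.2 in these data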;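 note: channel flux triggered by added potassium and thallium sulfate stimulus; B-score of peak minus minimum fluorescence over baseline after thallium stimulus; more negative B-score means stronger Kir2.1 block with less thallium influx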
KCNK3 block: human KCNK3 channel inhibition, primary screen. B-score at 10 µM. CHO-KCNK3 thallium flux, FluxOR fluorescence; active compounds read low. AID 602410. O14649. 340,000 tested, 0.84% active;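 active = B-score under library mean minus 4 SD, starting fluorescence ratio at most library mean plus 5 SD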;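 note: more negative B-score means stronger inhibition of thallium flux through KCNK3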
hERG rescue: compounds protecting human hERG from proarrhythmic drug block; CHO-hERG, FluxOR thallium flux, dofetilide IC70 present; 310,000 tested, 0.51% active; Q12809; activation (rescue from dofetilide block), less the hit threshold, % at 10 µM; AID 1511;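 active = activation above the mean of controls blocked by dofetilide plus 5 SD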;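 note: thallium influx through hERG after potassium depolarization seen as dye fluorescence rise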
KCNQ1 pot: potentiators or activators of human KCNQ1 potassium channel; B-score at 10 µM; CHO-K1 KCNQ1, thallium flux FluxOR fluorescence; active compounds read high; P51787; AID 2648; 310,000 tested, 0.35% active;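 active = fluorescence ratio B-score, a plate-corrected score, at least three library SD, with initial intensity B-score within 5 SD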
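Test system: CHO-K1 cells stably expressing KCNQ1 / Medium: assay buffer / Also added: depolarizing K+/Tl+ stimulus, K2SO4 and Tl2SO4 each 12.5 mM in 5x stock / Incubation: 90 min dye loading and 20 min compound exposure, both at room temperature / Signal: thallium influx via FluxOR fluorescence, kinetic imaging / Evaluation: B score of baseline-normalized fluorescence ratio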
KCNK9 block: human KCNK9 channel inhibition; Q9NPC2; HEK293 KCNK9, FluxOR thallium flux fluorescence; active compounds read low; B-score at 10 µM; 310,000 tested, 1.2% active; AID 488922;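 active = ratio B-score over 3 SD below the library mean, with starting fluorescence within 5 SD of its mean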;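 note: negative B-score means less thallium flux so channel inhibition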
KCNK9 inh conf: human KCNK9 inhibitor confirmation | shares compounds with KCNK9 block | HEK293 KCNK9 cells, FluxOR thallium flux fluorescence | inhibition, % at 10 µM | 4,900 tested, 43% active | AID 492992;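 active = thallium signal inhibited by more than 5 SD of the compound-free buffer control wells, on both duplicate plates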
Kir21 sel: mouse Kir2.1 off-target activity of KCNK9 modulators. shares compounds with KCNK9 block. Kir2.1 cells, FluxOR thallium flux fluorescence. inhibition, % at 10 µM. 4,900 tested, 4% active. AID 492993;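 active = thallium signal drop more than 5 SD beyond the mean of the no-compound control wells, seen in both duplicate plates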;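 note: signal is fluorescence rise after thallium addition divided by baseline fluorescence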
KCNK9 uninduced: non-induced cell nonspecific activity of KCNK9 modulators. shares compounds with KCNK9 block. 4,900 tested, 40% active. inhibition, % at 10 µM. non-induced KCNK9-HEK293, FluxOR thallium flux;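 active = thallium signal drop beyond 5 SD of the untreated control mean, on both duplicate plates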
A number is an active result; – = inactive; · = not tested or not shown. A selection: hits, their analogues and other compounds. The true share with any hit is near 3.7%.

SMILES	KCNQ1 block	Kir21 block	KCNK3 block	hERG rescue	KCNQ1 pot	KCNK9 block	KCNK9 inh conf	Kir21 sel	KCNK9 uninduced
COc1ccc(N2CCN(Cc3csc(C)c3-c3ccc(C)cc3)CC2)cc1	–	–	–	–	–	–	–	–	–
O=[N+]([O-])c1cc(C(F)(F)F)cc([N+](=O)[O-])c1N1CCCNCC1	–	–	–	–	–	–	·	·	·
CCN(CC)c1ccc(/C=N/N2CCN(Cc3ccc(C)cc3)CC2)c(O)c1	–	–	–	–	–	–	–	–	–
OCC1(Cc2cccc(Cl)c2)CCCN(Cc2ccc(F)c(F)c2)C1 (stereo not drawn)	–	–	–	–	–	–	·	·	·
O=C(OCC(=O)N1CCc2ccccc21)c1cccc(S(=O)(=O)N2CCCc3ccccc32)c1	–	–	–	–	–	–	–	–	–
O=C(c1ccc2nc(N3CCOCC3)sc2c1)N1CCC(Cc2ccccc2)CC1	–	–	–	–	–	–	–	–	–
Cc1ccc(OCCN(C)C(=O)c2cc(COc3ccc(F)cc3F)on2)cc1	–	–	–	–	–	–	–	–	–
CN(C)S(=O)(=O)c1ccc(N2CCCC2)c(C(=O)NC2CCCCC2)c1	–	–	–	–	–	–	–	–	–
O=C(CCc1ccccc1)n1nc(-c2ccccc2)nc1NCc1ccco1	–	–	–	–	–	-8.35	–	–	33.0%
Cc1ccc(NC(=O)CCNC(=O)c2ccc(Br)cc2)cc1S(=O)(=O)N1CCCCCC1	–	–	–	–	–	–	·	·	·
Fc1ccc(C(c2nnnn2C2CCCC2)N(Cc2ccco2)CC2CCCO2)cc1 (stereo not drawn)	–	–	–	–	–	–	·	·	·
Cc1ccc(C(=O)N2CCCC(N3CCN(c4ccccc4F)CC3)C2)s1 (stereo not drawn)	–	–	–	–	–	–	–	–	–
CC1=NOC(=O)/C1=C\c1ccc(-c2cc(Cl)ccc2Cl)o1	–	–	–	–	–	–	–	–	–
NC(=S)n1[nH]c(-c2ccc([N+](=O)[O-])cc2)c(N=Nc2cccc(Cl)c2)c1=O	–	–	–	–	8	–	–	–	–
Cc1cccc(N2CCN(Cc3nc(-c4cccc(Cl)c4)oc3C)CC2)n1	–	–	–	–	–	–	–	–	–
COc1ccc(Br)cc1CNC(=O)C1CCN(S(=O)(=O)N2CCCCC2)CC1	–	–	–	–	–	–	·	·	·
CC(C)OC(=O)CN1CCN(C2c3ccccc3-c3ccccc32)CC1	–	–	–	–	–	–	–	–	–
CN1CC[C@@H]2C(=O)N3CCc4ccc(-c5ccc6c(c5)OCO6)cc4[C@@H]3C[C@@H]21	·	·	–	·	·	·	·	·	·
CCN(CC(=O)Nc1c(F)cccc1F)C(=O)c1ccc(COc2ccccc2)cc1	–	–	–	–	–	–	·	·	·
CCN(C(=O)C1CCCN(c2nc(-c3ccc(OC)cc3)no2)C1)c1ccccc1F (stereo not drawn)	–	–	–	–	–	–	–	–	–
CCC1SC2=NC(C)=C(C(=O)OCC(C)C)C(/C=C/c3ccccc3OC)N2C1=O (stereo not drawn)	–	–	–	–	–	–	32%	–	47%
O=Cc1ccc(C(=O)OCC(=O)NCCC2=CCCCC2)cc1	–	–	–	–	–	–	·	·	·
Cc1ccc(C(=O)OCC(=O)N2CCNC2=O)c(C)c1	·	·	–	·	·	·	·	·	·
N/C(=N\OC(=O)Cc1ccccc1)c1cccnc1	–	–	–	–	–	–	·	·	·
S=C(NCc1cccs1)Nc1cccc(Cl)c1	–	–	–	–	–	–	·	·	·
SMILES	KCNQ1 block	Kir21 block	KCNK3 block	hERG rescue	KCNQ1 pot	KCNK9 block	KCNK9 inh conf	Kir21 sel	KCNK9 uninduced
CCN(CC)c1ccc(/C=N/N2CCN(Cc3ccccc3Cl)CC2)c(O)c1	–	–	–	–	–	–	·	·	·
COC(=O)c1ccc(COc2ccc(/C=C(\C#N)c3nc4ccccc4[nH]3)cc2OC)o1	–	–	–	–	–	-8.37	40.5%	–	33.5%
Cc1ccc(CNC(=O)c2nccnc2C(=O)O)cc1	–	–	–	–	–	–	·	·	·
Cn1cccc1/C=N/N1CCN(Cc2cccc3ccccc23)CC1	–	–	–	–	–	–	–	–	–
CC(C)c1ccc(/C=C/C(=O)NC(=S)NN2CCOCC2)cc1	–	–	–	–	–	–	·	·	·
COc1ccc(/C=N/n2c(N)nc(-c3ccccc3)c2-c2ccccc2)cc1	–	–	–	–	–	–	–	–	–
O=C(O)c1cc(NN=Nc2ccc(Br)cc2)cc([N+](=O)[O-])c1	–	–	–	–	–	–	–	–	–
Cc1ccccc1CC(=O)N1CCN(S(=O)(=O)c2ccc(Cl)s2)CC1	·	·	–	·	·	·	·	·	·
CC(C)Cn1c(=O)c2c(nc3n2CCCN3CCc2ccccc2)n(C)c1=O	–	–	–	–	–	-8.6	46%	–	–
CCCN1C(=O)/C(=C\c2ccncc2)SC1=Nc1ccccc1	–	–	–	–	–	–	–	–	–
CCCCSc1nnc2n(CCc3ccccc3)c(=O)c3c4c(sc3n12)COC(C)(C)C4	–	–	–	–	–	–	–	–	–
COc1cc(NC(=O)C2=C(C)OCCS2)c(Cl)cc1C(=O)NCCN(C)C	–	–	–	–	–	–	·	·	·
O=C(/C(=C/c1ccc(Cl)cc1)c1nc2ccccc2[nH]1)c1cccs1	6	–	–	–	–	-11	48%	–	41%
O=C(O)CC(Cc1ccccc1)c1ccc2c(c1)OCO2 (stereo not drawn)	–	–	–	–	–	–	·	·	·
CCN(C(=O)COC(=O)CCNS(=O)(=O)c1ccccc1F)c1c(N)n(Cc2ccccc2)c(=O)[nH]c1=O	·	·	–	·	·	·	·	·	·
COc1ccc(C(=O)Nc2cc(OCc3ccccc3)c(Cl)cc2Cl)cc1	–	–	–	–	–	-15.9	58.5%	–	–
COC(=O)CSc1nc(SCc2ccccc2Cl)nc2c1CCCC2	–	–	–	–	–	–	–	–	–
Cc1ccc(OCc2cc(C(=O)NC3CCCCC3)no2)cn1	–	–	–	–	–	–	·	·	·
COc1ccc(-c2noc(CSc3ccccc3)n2)cc1OC	–	–	–	–	–	–	·	·	·
O=C(c1cc(COc2ccc(F)cc2F)on1)N1CCCC(c2ccccc2)C1 (stereo not drawn)	–	–	–	–	–	–	–	–	36%
O=C(Nc1c(S(=O)(=O)c2ccc(Cl)cc2)csc1Br)c1ccccc1Cl	–	–	–	–	–	-11	38%	–	35%
O=S1(=O)N(Cc2ccccc2F)CCCN1Cc1c(F)cccc1Cl	–	–	–	–	–	-14	68%	–	34%
